Source: PubChem (several laboratories)
Only some compounds are listed: those with a hit (about 2.2% of all), similar ones and a draw of the others.
HKDC1 inhibitor: HKDC1 hexokinase inhibitors, primary screen, biochemical, fluorescence, uHTS | recombinant HKDC1, G6PDH/diaphorase resazurin coupled fluorescence | AID 493160, 2011 | 340,000 compounds, 0.16% hits | Q2TB90 | inhibition, % at 20 µM;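 active = inhibition above about 35% when tested at 20 µM, limit read from the data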;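 note: plate controls were DMSO wells with enzyme for no effect and DMSO wells lacking enzyme for full effect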
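Material: recombinant HKDC1 hexokinase; Amount: HKDC1 at 5 µg/mL; Medium: Tris pH 8.0 buffer with MgCl2, Tween-20, BSA, BME; Schedule: 90 min reaction incubation at room temperature, dark; Technique: coupled resazurin fluorescence, excitation 525 nm, emission 613 nm.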
Granule exo inh: LAMP-1 surface exposure blockers, TALL-104 cells – cell-based, flow cytometry, MLPCN library, primary screen; AID 651702, 2012; TALL-104 LAMP-1 surface exposure; cells stimulated with thapsigargin and PMA; inhibition, % at 10 µM; 360,000 compounds, 0.66% hits;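 active = inhibition above about 55%, limit read from the data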
PfG6PD inh: PfG6PD enzyme inhibitors, primary screen, biochemical, fluorescence intensity, uHTS. PfGluPho enzyme, NADPH resazurin-diaphorase fluorescence. inhibition, % at 20 µM. 350,000 compounds, 0.78% hits. AID 504690, 2011;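 active = inhibition reaching at least a set limit at 20 µM in the primary screen, cut at about 59% in these data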;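 note: 0% = DMSO wells with substrate and 100% = DMSO wells lacking glucose-6-phosphate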
ABHD5 PLIN5 PPI: ABHD5-PLIN5 interaction inhibitors, primary screen, cell lysate, split luciferase complementation, luminescence; Perilipin-5 (Homo sapiens) + 1-acylglycerol-3-phosphate O-acyltransferase ABHD5 (Homo …; Split G. princeps luciferase complementation, 4 h; 360,000 compounds, 0.78% hits; inhibition, % at 4 µM; AID 602281, 2012;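 active = inhibition above the mean inhibition across every tested compound plus 3 SD, cut at about 22% in these data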;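 note: 0% = DMSO only wells and the 100% control is not disclosed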
ABHD5 PLIN5 conf: ABHD5-PLIN5 interaction inhibitors, confirmation, biochemical, luminescence; shares compounds with ABHD5 PLIN5 PPI; inhibition, % at 4 µM; 2,200 compounds, 67% hits; AID 651612, 2012; in the data active = inhibition above about 23%;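 note: 0% = DMSO vehicle wells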
HNF4 counter: HNF4 dimerization inhibitors, counter-screen for ABHD5-PLIN5 interaction inhibitor project, biochemical, split-luciferase complementation, luminescence; inhibition, % at 4 µM; shares compounds with ABHD5 PLIN5 PPI; 2,200 compounds, 77% hits;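 active = mean inhibition across replicate wells exceeding the computed hit threshold, cut at about 13% in these data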;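 note: light from luciferase halves that rejoin when HNF4 fusion proteins dimerize; 0% = DMSO only wells and the 100% control is not given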
Target sequence (P41235 whole entry, looked up, the tested form may be a part): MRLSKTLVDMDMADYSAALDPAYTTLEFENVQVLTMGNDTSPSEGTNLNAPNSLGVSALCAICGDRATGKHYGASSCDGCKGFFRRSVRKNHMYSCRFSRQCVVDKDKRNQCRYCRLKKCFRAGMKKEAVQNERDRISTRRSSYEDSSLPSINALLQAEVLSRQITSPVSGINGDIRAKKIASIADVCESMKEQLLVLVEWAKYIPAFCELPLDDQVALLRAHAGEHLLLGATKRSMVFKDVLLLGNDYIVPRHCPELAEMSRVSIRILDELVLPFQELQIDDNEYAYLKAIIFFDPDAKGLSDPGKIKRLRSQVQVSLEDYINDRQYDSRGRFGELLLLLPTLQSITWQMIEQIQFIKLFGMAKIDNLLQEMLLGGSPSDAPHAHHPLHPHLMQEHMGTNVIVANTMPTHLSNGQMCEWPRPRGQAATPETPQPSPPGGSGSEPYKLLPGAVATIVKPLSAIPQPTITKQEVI
* = called active by the depositor; . = not tested or not shown.

SMILES	HKDC1 inhibitor	Granule exo inh	PfG6PD inh	ABHD5 PLIN5 PPI	ABHD5 PLIN5 conf	HNF4 counter
C=C1C(=O)O[C@@H]2[C@H]1[C@@H](OC(=O)/C(C)=C/C)C/C(C)=C\C(=O)/C=C(\C)[C@@H]2O	7	-6	12	42*	62*	72*
O=C(C=Cc1cccnc1)c1ccccc1	3	4	25	74*	84*	81*
O=C(/C=C/c1ccc2c(c1)OCCCO2)c1ccccc1O	18	-3	-3	27*	78*	53*
O=C(/C=C/c1ccccc1[N+](=O)[O-])c1ccccc1Br	18	7	-16	82*	98*	98*
CC(C)(C)c1ccc(NC(=O)COC(=O)c2ccc(NS(=O)(=O)c3ccc(F)c(F)c3)cc2)cc1	14	10	-38	-22	.	.
Cc1ccc(S(=O)(=O)N2[C@H](CC(=O)c3cccs3)OC[C@@H]2C)cc1	.	-3	.	10	.	.
COc1cc(/C=C/c2[nH]c(=O)[nH]c(=O)c2[N+](=O)[O-])cc([N+](=O)[O-])c1O	20	12	10	33*	44*	33*
CC(C)n1c(=O)[nH]c2ccccc21	-5	-5	11	0	.	.
CC1CCC(NC(=O)CSc2nnc(-c3cccnc3)o2)CC1 (stereo not given)	-9	3	15	-2	.	.
COc1ccc(/C=C\C(=O)c2c(O)ccc3c(C)cc(=O)oc23)cc1OC	8	4	-8	50*	74*	61*
COc1ccc(C(C[N+](=O)[O-])c2c(C)cc3ccccn23)c(OC)c1 (stereo not given)	4	27	36	30*	45*	29*
CC(=O)N(C)c1nc(N)n(-c2ccccc2)n1	0	7	-12	-8	.	.
COc1cc(/C=C/c2cc(C(F)(F)F)[nH]c(=O)n2)cc(OC)c1OC	9	0	-21	31*	47*	43*
O=c1c(/C=N/N2CCOCC2)c(C(F)(F)F)[nH]n1-c1ccccc1	-6	31	31	-24	.	.
COc1ccc(Oc2nc(-c3ccncc3)nc3ccccc23)cc1	5	5	6	-1	.	.
Cc1cc(Br)c(NC(=O)CCNC(=O)OCc2ccccc2)cc1C	1	14	-5	0	.	.
CC(=O)c1cccc([N+](=O)[O-])c1	1	-4	-12	5	.	.
Cc1[nH]nc(-c2cccnc2)c1N=NN(C)C	1	2	16	62*	73*	79*
COc1ccccc1-c1cc(C(=O)NC2CCN(C)CC2)c2ccc(Cl)c(C)c2n1	-2	52	3	32*	20	-3
CCCN(C(=O)COC(=O)c1[nH]c(C)c(C(=O)OC)c1C)c1c(N)n(Cc2ccccc2)c(=O)[nH]c1=O	-5	-8	-2	4	.	.
O=C(c1cc(Br)ccc1O)N1CCN(S(=O)(=O)Cc2ccccc2)CC1	4	0	-9	6	.	.
Cc1ccc(-n2nc(C)c3c(C)c(CCC(=O)Nc4ccc(CN5CCCC5)cc4)c(C)nc32)cc1	-5	29	0	29*	12	3
CCOC(=O)c1c(CSc2ccccc2)n(C)c2ccc(O)cc12	3	2	-1	-5	.	.
CCOC(=O)C1CCCN(C(=O)c2cc(Nc3ccc(OC)c(OC)c3)nc3ccccc23)C1 (stereo not given)	4	-3	23	29*	45*	2
